Data reported in PMC10424151 (Molecular Therapy. Nucleic Acids, 2023).

How the values were obtained:
[1] = Dynamic light-scattering measurement of hydrodynamic radius; type: physicochemical; details: DLS, 100 μM peptide + 1 μM bDNA, 1 h incubation, 25 °C
In short: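 bDNA was dissolved in self-assembly buffer, pH 7.4, and filtered through 0.22 µm. Linear peptide (100 µM) was incubated with 1 µM bDNA for 1 h, with peptide alone as control. DLS was read at 658 nm with a 175° scattering angle at 25°C, averaging triplicate readings. Rh came from autocorrelation analysis via the translational diffusion coefficient and the Stokes-Einstein relation.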

DNase I = target: T1, DNase I (Homo sapiens, UniProt P24855); experiment: DNase I stability assay; type: in vitro ADME; details: for stability of peptide-bDNA complex in the presence of DNase I: 1 μM bDNA + 50 or 100 μM peptide, 10 U/mL DNase I, up to 30 min, 37 °C, 2% AGE
T1 sequence (P24855 23-282): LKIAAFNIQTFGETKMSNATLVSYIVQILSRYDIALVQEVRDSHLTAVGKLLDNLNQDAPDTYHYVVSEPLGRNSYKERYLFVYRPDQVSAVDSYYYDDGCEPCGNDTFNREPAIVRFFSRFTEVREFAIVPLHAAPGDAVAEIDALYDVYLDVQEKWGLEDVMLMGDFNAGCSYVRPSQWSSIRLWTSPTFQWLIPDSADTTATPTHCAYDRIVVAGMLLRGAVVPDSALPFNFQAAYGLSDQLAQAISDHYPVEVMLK
In short: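 Complexes of 1 µM bDNA pre-incubated with 100 µM linear peptide were exposed to 10 U/mL DNase I for 15 and 30 min. A second set used 1 µM bDNA with 50 µM linear peptide, digested for 5, 10, 20 and 30 min at 37°C. Digests were run on 2% agarose gels at 80 V for 25 min, and stability was judged from band intensity.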

Alexa 488 bDNA = experiment: Absorbance; type: binding; details: 1 μM Alexa 488 bDNA, peptide/bDNA 0:1 to 100:1, 1 h, 25 °C, 495 nm
In short: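 Alexa 488-labelled bDNA (1 μM) incubated 1 h at 25 °C with linear test peptide at peptide/bDNA molar ratios 0:1 to 100:1. UV-vis absorbance spectra recorded over 450–550 nm. Hypochromicity expressed as ΔOD_r = (OD0 − OD)/OD0, where OD0 is free labelled bDNA and OD is the bDNA–peptide complex, then plotted against molar ratio.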

[2] = Zeta potential measurement; type: physicochemical; details: 1 μM bDNA + 100 μM peptide, 1 h, 25 °C
In short: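 bDNA (1 μM) incubated 1 h with 100 μM linear test peptide. bDNA alone and peptide alone at the same concentrations incubated 1 h at 25 °C as controls. Zeta potential […] by the Smoluchowski approximation. Values are the mean of triplicate readings.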

bDNAaso [3] = experiment: Isothermal titration calorimetry of linear peptides with bDNA; type: binding; details: 25 °C, 1 μM bDNA titrated with 100 μM peptide, 1× TEAM buffer pH 7.4
[4] = Release of bDNA from peptide complexes; type: in vitro ADME; details: 1 μM bDNAaso + 100 μM W4R4 in serum-free DMEM, 1% SDS, 30 min, 2% agarose gel
In short: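 Gel-shift release: 1 μM bDNAaso was complexed with 100 μM test peptide in 20 μL serum-free DMEM for 1 h at room temperature. The complex was exposed to 1% SDS for 30 min, then run on 2% agarose for 25 min at constant 80 V and the gel imaged.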

HCT-116 cells = experiment: Cellular uptake of Alexa 488-labeled bDNA by FACS; type: cell-based; details: HCT-116, 75 nM Alexa 488-labeled bDNA + 25 μM peptide, overnight
In short: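 HCT-116 cells (2×10^5 per well) seeded overnight in serum-free DMEM, then washed twice with PBS. Alexa 488-bDNA (75 nM) premixed with test peptide (25 μM) in DMEM about 30 min at room temperature, added to cells and left overnight at 37 °C. Cells detached with 0.25% trypsin/0.53 mM EDTA (5 min, 37 °C), pelleted at 700 × g for 5 min, washed twice, resuspended in PBS and analysed by flow cytometry.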

bDNAaso [5] = experiment: CD titration of bDNAaso with linear peptides; type: binding; details: 1 μM bDNA, 5 to 100 μM peptide, 25 °C (Figures 4G and S13G)

Substance: Ac-WWWGGGRRR-Am [W3R3]
- change of hydrodynamic radii of the peptide in the presence of bDNAs [1]: moderate increase
- stability of peptide-bDNA complex in the presence of DNase I (DNase I): retained the stability

Substance: Ac-WWWGGHHHH-Am [W3H4]
- change of hydrodynamic radii of the peptide in the presence of bDNAs [1]: moderate increase

Substance: Ac-WWWWGGHHHH-Am [W4H4]
- change of hydrodynamic radii of the peptide in the presence of bDNAs [1]: increased significantly
- stability of peptide-bDNA complex in the presence of DNase I (DNase I): degraded close to the control
- protection of peptide-bound bDNAs against nuclease degradation (DNase I; peptide-bound bDNAs, Figures S19 and S20): 20%
- change in absorbance of Alexa 488 bDNA with increasing molar ratio of peptide (Alexa 488 bDNA): no significant alteration in absorbance

Substance: Ac-WWWWGGRRRR-Am [W4R4]
- change of hydrodynamic radii of the peptide in the presence of bDNAs [1]: increased significantly
- zeta potential of bDNA in the presence of the peptide [2]: positive zeta potential
- binding affinity to bDNAaso relative to other peptide-bound bDNAs (ITC) (bDNAaso [3]): about nine times higher
- stability of peptide-bDNA complex in the presence of DNase I (DNase I): retained the stability
- effect of SDS on the W4R4-bDNAaso complex [4]: triggered the release
- cellular internalization relative to W3R3 (FACS) (HCT-116 cells): 1.7 fold
- change in absorbance of Alexa 488 bDNA with increasing molar ratio of peptide (Alexa 488 bDNA): significant decline in absorbance
- CD peak intensities of bDNA in peptide-bDNA complex (bDNAaso [5]): flattened to the baseline
